Test results published in ChEMBL document CHEMBL4342467, “Discovery of a Novel Dual-Target Inhibitor of ERK1 and ERK5 That Induces Regulated Cell Death to Overcome Compensatory Mechanism in Specific Tumor Types” (J Med Chem, 2020).
pIC50: −log10 of the molar value. Activity calls are given as the source filed them. The calls are words filed in the database; no cut-off is given here.

How the values were obtained:
[1] = Effect on Ras/Raf/MEK/ERK signaling in human MKN74 cells assessed as change in MEK1/2 phosphorylation at S217/221 residue at 0.5 uM measured up to 24 hrs by Western blot analysis; assay type: cell-based
In short: (§1)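 MKN-74 cells exposed to 0.5 μM for 0, 6, 12 and 24 h. Ras, Raf, p-MEK1/2, MEK1/2, p-JNK, JNK, p-p38 and p38 immunoblotted, with GAPDH as loading control.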

HL-60 [2] = experiment: Induction of autophagy in human HL60 cells; assay type: functional, cell-based
MKN-74 [3] = experiment: Induction of cytoplasmic vacuolization in human MKN74 cells; assay type: functional, cell-based
[4] = AUC (0 to t) in Sprague-Dawley rat at 1 mg/kg, iv by LC-MS analysis; assay type: ADME, organism-based; conditions: in vivo
In short: (§2)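 Rats, two groups of 3; single i.v. dose 1 mg/kg or oral dose 10 mg/kg. Plasma concentration-time profiles used to derive T1/2, Tmax, Cmax, AUC0-t, AUC0-∞ and oral bioavailability. Data from triplicate testing, ± standard deviation.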

MKN-74 [5] = experiment: Antitumor activity against human MKN74 cells xenografted in BALB/c mouse assessed as reduction in Ki-67 positive cells at 50 mg/kg, po administered once daily for 16 days measured post-last dose by immunohistochemical analysis; assay type: functional, organism-based
In short: (§3)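 Tumors excised from control and 50 mg/kg p.o.-treated xenograft mice were immunostained for Ki-67, p-ERK1/2 and p-ERK5. Positive-cell percentage quantified and compared with control.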

MKN-74 [6] = experiment: Induction of autophagy in human MKN74 cells harboring ATG5 siRNA assessed as increase in p62 degradation at 0.5 uM by Western blot analysis; assay type: functional, cell-based
In short: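 MKN-74 cells transfected with ATG5 or negative-control siRNA for the indicated times, then 0.5 μM. ATG5, LC3 and p62 immunoblotted, with GAPDH loading control.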

[7] = Half life in Sprague-Dawley rat at 10 mg/kg, po by LC-MS analysis; assay type: ADME, organism-based; conditions: in vivo; in short: as §2
[8] = Cmax in Sprague-Dawley rat at 1 mg/kg, iv by LC-MS analysis; assay type: ADME, organism-based; set-up: dose 1 mg/kg, route intravenous; conditions: in vivo; in short: as §2
[9] = target: T1, Mitogen-activated protein kinase; ERK1/ERK2 (Homo sapiens) (UniProt P27361+P28482); experiment: Inhibition of ERK1/2 in human MKN74 cells harboring siRNA assessed as reduction in ERK1/2 phosphorylation at 0.5 uM by immunofluorescence assay; assay type: cell-based
T1 sequence (P27361 whole entry, looked up): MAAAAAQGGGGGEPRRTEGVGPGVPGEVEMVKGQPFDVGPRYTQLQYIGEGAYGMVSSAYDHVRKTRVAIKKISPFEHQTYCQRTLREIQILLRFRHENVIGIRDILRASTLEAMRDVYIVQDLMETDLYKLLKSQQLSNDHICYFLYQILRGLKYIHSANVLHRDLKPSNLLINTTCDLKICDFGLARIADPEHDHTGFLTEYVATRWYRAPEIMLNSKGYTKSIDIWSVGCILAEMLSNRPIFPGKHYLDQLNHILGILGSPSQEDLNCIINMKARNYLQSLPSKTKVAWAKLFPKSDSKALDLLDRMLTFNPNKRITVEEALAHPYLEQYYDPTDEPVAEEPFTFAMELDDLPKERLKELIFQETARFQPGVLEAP
T1 sequence (P28482 whole entry, looked up): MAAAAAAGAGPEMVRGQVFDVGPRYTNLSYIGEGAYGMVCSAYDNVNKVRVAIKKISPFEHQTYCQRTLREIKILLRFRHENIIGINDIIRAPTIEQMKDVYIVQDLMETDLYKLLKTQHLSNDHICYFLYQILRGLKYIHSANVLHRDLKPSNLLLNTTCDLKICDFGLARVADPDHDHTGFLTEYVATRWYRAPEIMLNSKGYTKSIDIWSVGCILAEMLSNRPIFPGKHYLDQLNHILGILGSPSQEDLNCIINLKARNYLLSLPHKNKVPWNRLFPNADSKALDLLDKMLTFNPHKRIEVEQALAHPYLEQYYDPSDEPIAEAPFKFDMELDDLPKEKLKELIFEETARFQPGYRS
In short: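 MKN-74 cells transfected with ERK1/2-specific or negative-control siRNA for the indicated times, then given 0.5 μM. p-ERK1/2 and p-ERK5 puncta detected by immunocytochemistry.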

[10] = target: Mitogen-activated protein kinase 3 (Homo sapiens) (UniProt P27361); experiment: Inhibition of ERK1 (unknown origin) at 1 uM by Z'-Lyte assay relative to control
Mitogen-activated protein kinase 3 (Homo sapiens), sequence (P27361 whole entry): as the sequence (P27361 whole entry, looked up) above

[11] = Effect on Ras/Raf/MEK/ERK signaling in human MKN74 cells assessed as change in Raf expression at 0.5 uM measured up to 24 hrs by Western blot analysis; assay type: cell-based; in short: as §1
[12] = Oral bioavailability in Sprague-Dawley rat at 10 mg/kg by LC-MS analysis; assay type: ADME, organism-based; conditions: in vivo
In short: (§4)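 Two groups of rats (3 per group) received a single dose, either 1 mg/kg i.v. or 10 mg/kg p.o. Plasma concentrations were followed to derive Tmax, Cmax, T1/2, AUC and F. Data are from triple testing (± standard deviation).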

[13] = Tmax in Sprague-Dawley rat at 1 mg/kg, iv by LC-MS analysis; assay type: ADME, organism-based; conditions: in vivo; in short: as §4
Mus musculus = experiment: In vivo inhibition of ERK1/2 in BALB/c mouse xenografted with human MKN74 cells assessed as reduction in phosphorylated ERK1/2 expression at 50 mg/kg, po administered once daily for 16 days measured post-last dose by immunohistochemical analysis; assay type: functional, organism-based; in short: as §3
MKN-74 [14] = experiment: Cytotoxicity against human MKN74 cells harboring ATG5 siRNA assessed as reduction in cell viability at 0.5 uM by MTT assay; assay type: functional, cell-based
In short: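 MKN-74 cells transfected with ATG5-specific or negative-control siRNA for the indicated times, then treated with 0.5 μM. Viability read by MTT assay.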

[15] = target: T1, Mitogen-activated protein kinase; ERK1/ERK2 (Homo sapiens); experiment: Inhibition of ERK1/2 in human MKN74 cells assessed as reduction in ERK1/2 phosphorylation at T202/Y204 residue at 0.5 uM measured up to 24 hrs by Western blot analysis; assay type: cell-based
[16] = Cmax in Sprague-Dawley rat at 10 mg/kg, po by LC-MS analysis; assay type: ADME, organism-based; set-up: dose 10 mg/kg, route oral; conditions: in vivo; in short: as §2
MKN-74 [17] = experiment: Antiproliferative activity against human MKN74 cells assessed as reduction in cell viability measured after 24 hrs; assay type: functional, cell-based; conditions: MKN-74, 24 h
HL-60 [18] = experiment: Induction of cytoplasmic vacuolization in human HL60 cells; assay type: functional, cell-based
MKN-74 [19] = experiment: Antitumor activity against human MKN74 cells xenografted in BALB/c mouse assessed as reduction in tumor volume at 50 mg/kg, po administered once daily for 16 days measured every 3 days during compound dosing; assay type: functional, organism-based
In short: (§5)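 Female nude mice bearing subcutaneous HL-60, MKN-74 or HeLa xenografts, 8 per group. Dosing was vehicle control or 50 mg/kg p.o. once daily for 16 days. Tumor volume followed over time, mean ± SEM.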

[20] = Effect on Ras/Raf/MEK/ERK signaling in human MKN74 cells assessed as change in p38 phosphorylation at Thr180/Tyr182 residue at 0.5 uM measured up to 24 hrs by Western blot analysis; assay type: cell-based; in short: as §1
HL-60 [21] = experiment: Antiproliferative activity against human HL60 cells assessed as reduction in cell viability measured after 24 hrs; assay type: functional, cell-based; conditions: HL-60, 24 h
[22] = target: Mitogen-activated protein kinase 7 (Homo sapiens) (UniProt Q13164); experiment: Inhibition of ERK5 in human MKN74 cells harboring ERK1/2 siRNA assessed as reduction in ERK5 phosphorylation at 0.5 uM by Western blot analysis; assay type: cell-based
Mitogen-activated protein kinase 7 (Homo sapiens), sequence (Q13164 2-816 limits assumed): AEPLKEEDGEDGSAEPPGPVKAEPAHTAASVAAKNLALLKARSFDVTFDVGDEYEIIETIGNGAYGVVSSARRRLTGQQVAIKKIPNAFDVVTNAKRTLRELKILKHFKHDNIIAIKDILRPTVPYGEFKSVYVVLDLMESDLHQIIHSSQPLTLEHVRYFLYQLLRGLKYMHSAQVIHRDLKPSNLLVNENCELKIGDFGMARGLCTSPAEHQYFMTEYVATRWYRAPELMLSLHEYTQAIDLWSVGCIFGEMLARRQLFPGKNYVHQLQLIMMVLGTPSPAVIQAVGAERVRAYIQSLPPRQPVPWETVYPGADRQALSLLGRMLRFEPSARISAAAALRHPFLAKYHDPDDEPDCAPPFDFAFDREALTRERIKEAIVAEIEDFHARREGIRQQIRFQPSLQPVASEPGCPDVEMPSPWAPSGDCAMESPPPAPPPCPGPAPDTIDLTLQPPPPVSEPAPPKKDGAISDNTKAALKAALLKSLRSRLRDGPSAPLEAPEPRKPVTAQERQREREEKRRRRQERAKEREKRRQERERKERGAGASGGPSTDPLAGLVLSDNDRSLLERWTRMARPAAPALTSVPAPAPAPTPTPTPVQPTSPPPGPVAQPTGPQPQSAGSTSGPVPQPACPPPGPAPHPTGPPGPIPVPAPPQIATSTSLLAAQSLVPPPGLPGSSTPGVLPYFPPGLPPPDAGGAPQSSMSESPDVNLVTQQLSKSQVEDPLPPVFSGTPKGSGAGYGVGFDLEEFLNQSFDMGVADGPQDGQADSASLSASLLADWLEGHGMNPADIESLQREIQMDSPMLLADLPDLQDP
In short: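 MKN-74 cells were transfected with ERK1/2-specific siRNA or negative-control siRNA, then exposed to compound. ERK1/2, p-ERK1/2, ERK5 and p-ERK5 were read by immunoblotting, with GAPDH as loading control.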

[23] = Effect on Ras/Raf/MEK/ERK signaling in human MKN74 cells assessed as change in Ras expression at 0.5 uM measured up to 24 hrs by Western blot analysis; assay type: cell-based; in short: as §1
[24] = target: Mitogen-activated protein kinase 7 (Homo sapiens) (UniProt Q13164); experiment: Inhibition of ERK5 in human MKN74 cells harboring ERK1/2 siRNA assessed as reduction in ERK5 phosphorylation at 0.5 uM by immunofluorescence assay; assay type: cell-based
In short: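 ERK1/2-specific or negative-control siRNA was transfected into MKN-74 cells for the indicated times, followed by compound at 0.5 μM. p-ERK1/2 and p-ERK5 puncta were detected by immunocytochemistry.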

[25] = Effect on Ras/Raf/MEK/ERK signaling in human MKN74 cells assessed as change in p38 expression at 0.5 uM measured up to 24 hrs by Western blot analysis; assay type: cell-based; in short: as §1
HL-60 [26] = experiment: Antitumor activity against human HL60 cells xenografted in BALB/c mouse assessed as reduction in tumor volume at 50 mg/kg, po administered once daily for 16 days measured every 3 days during compound dosing; assay type: functional, organism-based; in short: as §5

NC(=O)c1c(NC(=O)c2ccccc2Cl)sc2c1CCN(C(=S)Nc1ccccc1Cl)C2
Activity [1]: inactive | Activity (HL-60 [2]): inactive | Activity (MKN-74 [3]): Active | AUC(0-t) [4]: 1840 ng·h/mL | Activity (MKN-74 [5]): Active | Activity (MKN-74 [6]): inactive | half-life [7]: 74.4 min | Cmax [8]: 1890 ng/mL | inhibition [9]: Active | inhibition [10]: 93.5% | Activity [11]: inactive | bioavailability [12]: 27.6% | Tmax [13]: 4.8 min | inhibition (Mus musculus): Active | Activity (MKN-74 [14]): inactive | inhibition [15]: Active | Cmax [16]: 1560 ng/mL | pIC50 (MKN-74 [17]): 5.59 | Activity (HL-60 [18]): inactive | Activity (MKN-74 [19]): Active | Activity [20]: inactive | pIC50 (HL-60 [21]): 5.90 | inhibition [22]: Active | Activity [23]: inactive | inhibition [24]: Active | Activity [25]: inactive | Activity (HL-60 [26]): Active
